This is an account of results in ChEMBL document CHEMBL3407337, “Molecular design, synthesis and biological research of novel pyridyl acridones as potent DNA-binding and apoptosis-inducing agents” (Eur J Med Chem, 2015).

Assay [1] has as its system K562. Briefly: Induction of apoptosis in human K562 cells assessed as early apoptotic cells at 1 uM after 48 hrs by annexin V/PI staining based flow cytometry (reference value: 3.89 %). It counts as functional. On the technique in general: A flow cytometer gives signals particle by particle.
The subject of assay [2] is K562. Description: Induction of apoptosis in human K562 cells assessed as early apoptotic cells at 2.5 uM after 48 hrs by annexin V/PI staining based flow cytometry (reference value: 3.89 %). The class given is functional.
Assay [3] has as its system K562. Briefly: Induction of apoptosis in human K562 cells assessed as cleavage of caspase-9 at 1 uM after 36 hrs by Western blot analysis. It counts as functional, cell-based. An outline of the steps:
(§1)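 K562 cells in 6 cm dishes treated 36 h at various concentrations. Cells lysed on ice for 0.5 h and spun at 20,000 g. Protein measured by BCA. Lysates run on 12% SDS-PAGE and transferred to PVDF. Membranes blocked in 5% milk and probed overnight at 4 °C with primary antibody against cleaved caspase-9, -7, -3, cleaved PARP or Bcl-XL.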
(Immunoblotting shows a protein as a band on a membrane.)

The subject of assay [4] is K562. Briefly: Induction of apoptosis in human K562 cells assessed as cleavage of caspase-3 at 1 uM after 36 hrs by Western blot analysis. The class given is functional, cell-based. In a few lines:
as §1

Assay [5] deals with K562. Description: Induction of apoptosis in human K562 cells assessed as reduction in Bcl-XL protein expression at 1 uM after 36 hrs by Western blot analysis. It counts as functional, cell-based. In a few lines:
as §1

Assay [6] concerns K562. Briefly: Antiproliferative activity against human K562 cells after 48 hrs by MTT assay. It counts as functional, cell-based. To be noted: K562, 48 h. In a few lines:
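K562 suspension cells in RPMI-1640 with 10% FBS, 37 °C, 5% CO2. Seeded at 1.5×10^4 cells/well, exposed 48 h to final 50, 25, 10, 1 and 0.1 μM. MTT (5 mg/mL) added for 4 h at 37 °C. IC50 from the dose series.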
(In general: Tetrazolium assays rely on reduction of a dye to a coloured formazan, in cell work by metabolically active cells.)

The nature of assay [7]: Antiproliferative activity against human A172 cells after 48 hrs by MTT assay. It counts as functional, cell-based. The note with it: A 172, 48 h. In a few lines:
(§2)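 Adherent lines seeded at 6×10^3 cells/well and allowed 12 h attachment. Media: NCI-H520 and HeLa RPMI-1640; HepG2, MCF-7, CNE-2, A375, A172 and U118-MG DMEM; U251 MEM-EBSS; all with 10% FBS, 37 °C, 5% CO2. Dosed 48 h at final 50, 25, 10, 1 and 0.1 μM. MTT 4 h, formazan dissolved in DMSO, A490. IC50 from the dose series.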

In the next assay the test system is HeLa. Description: Antiproliferative activity against human HeLa cells after 48 hrs by MTT assay. It counts as functional, cell-based. In a few lines: as §2
The next assay relates to HepG2. Description: Antiproliferative activity against human HepG2 cells after 48 hrs by MTT assay. The class given is functional, cell-based. The note with it: HepG2, 48 h. An outline of the steps: as §2
For another assay, the system named is Calf thymus DNA. Briefly: Binding affinity to calf thymus DNA assessed as increase in DNA viscosity at 6 to 36 uM by viscosity method. To be noted: Bos taurus. The class given is nucleic-acid assay. In a few lines: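 ct DNA at 200 μM in Tris-HCl buffer, compound at 6–36 μM, viscometer held at 25.0 °C. Flow times read in triplicate and averaged. η = (t−t0)/t0; (η/η0)^1/3 plotted against the compound:DNA ratio.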

Assay [8] addresses T1, DNA topoisomerase 1 (Homo sapiens) (UniProt P11387).
T1 sequence (whole entry): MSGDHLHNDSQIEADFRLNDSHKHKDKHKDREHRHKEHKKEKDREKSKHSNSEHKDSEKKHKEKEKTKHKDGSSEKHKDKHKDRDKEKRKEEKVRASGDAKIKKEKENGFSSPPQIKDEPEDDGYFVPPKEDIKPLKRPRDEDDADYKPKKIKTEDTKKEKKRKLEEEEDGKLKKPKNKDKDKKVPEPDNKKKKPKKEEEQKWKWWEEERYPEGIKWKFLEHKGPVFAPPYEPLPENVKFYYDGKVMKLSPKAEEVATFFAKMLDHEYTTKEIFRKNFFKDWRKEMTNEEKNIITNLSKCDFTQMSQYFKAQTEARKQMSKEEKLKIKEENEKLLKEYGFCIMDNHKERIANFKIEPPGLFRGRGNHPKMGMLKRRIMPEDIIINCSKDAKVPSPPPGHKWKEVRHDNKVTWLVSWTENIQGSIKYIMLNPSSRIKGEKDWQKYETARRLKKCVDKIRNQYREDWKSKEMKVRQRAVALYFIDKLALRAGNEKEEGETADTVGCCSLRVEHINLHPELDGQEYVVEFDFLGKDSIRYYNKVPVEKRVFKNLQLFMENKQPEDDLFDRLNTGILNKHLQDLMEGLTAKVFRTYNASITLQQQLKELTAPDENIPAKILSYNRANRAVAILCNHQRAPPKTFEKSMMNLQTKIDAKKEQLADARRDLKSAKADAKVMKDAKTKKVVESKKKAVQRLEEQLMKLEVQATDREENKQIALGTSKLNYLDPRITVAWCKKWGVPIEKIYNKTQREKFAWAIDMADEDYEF
Description: Inhibition of recombinant human Topo1-mediated relation of supercoiled pBR322 DNA at 50 uM after 30 mins by agarose gel electrophoresis. In a few lines: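 pBR322 at 100 ng with 1.0 unit recombinant human topo I. Incubated 30 min at 37 °C in 35 mM Tris-HCl pH 8.0, 5 mM MgCl2, 72 mM KCl, 0.01% BSA, 2 mM spermidine and 5 mM DTT. Run on 1% agarose in TAE at 100 V for 25 min. EB-stained gel viewed under UV.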

In assay [9] the test system is K562. Briefly: Induction of apoptosis in human K562 cells assessed as early apoptotic cells at 0.05 uM after 48 hrs by annexin V/PI staining based flow cytometry (reference value: 3.89 %). It counts as functional.
Assay [10] deals with K562. Briefly: Induction of apoptosis in human K562 cells assessed as early apoptotic cells at 0.25 uM after 48 hrs by annexin V/PI staining based flow cytometry (reference value: 3.89 %). The class given is functional.

The structures appear in SMILES notation. pIC50: −log10 of the molar value. Activity calls are given as the source filed them. The calls are words filed in the database; no cut-off is given here.

Take `Cc1cccc2c(=O)c3c(NCc4ccncc4)ccc(C(=O)NCCN(C)C)c3[nH]c12`: the Activity amounted to 27.06% with K562 [1], 54.93% in the assay with K562 [2], 8.98% in the assay on K562 [9] and 15.64% in the assay with K562 [10]. Also, the outcome in the assay on K562 [3], in the assay with K562 [4], in the assay with K562 [5] and in the assay with Calf thymus DNA was Active. Further, the negative-log IC50 (pIC50) with K562 [6] was 6.34; in [7], 5.66; with HeLa, 5.42; in the assay with HepG2 it was 6.49. Also, the inhibition result in assay [8] is “Active”.

A word on the pIC50: it is the negative decadic logarithm of the IC50, by convention in mol/L. Read a low pIC50 as a large IC50.
